# EBV gp42 inh: EBV gp42 inhibition; AID 1085; Fluorescence polarization binding assay, mP read-out; hit rate 0.42% among 220,000; inhibition, % (tested at 21.74 µM); Q1HVG2; in the data active means inhibition above about 50%
# MEX-5 binding: C. elegans MEX-5 TCR-2 RNA binding activity. activity score (negative = inhibition of binding), % at 10 µM. MEX-5/FITC-TCR2 RNA binding, fluorescence polarization; hits give low values. hit rate 0.38% among 300,000;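 active means inhibition past about -25% in most replicates, and total fluorescence under double the plate's negative control median, limit read from the data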;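 further: 0% = DMSO and -100% = 5 µM competing unlabeled TCR2 RNA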
# Bcl-xL primary: Bcl-xL (human) inhibition | Q07817 | GST-Bcl-xL / FITC-Bim BH3 peptide fluorescence polarization | inhibition, % at 10.9 µM | hit rate 0.7% among 320,000;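 active means inhibition above the mean of all tested compounds plus 3 SD, cutoff set per campaign, cut at about 30% in these data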;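 further: 0% = DMSO wells and 100% = unlabeled Bim-BH3 peptide competitor; inhibitors lower millipolarization by displacing the labeled peptide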
# GLD-1 RNA inh: GLD-1-TGE RNA interaction inhibition (C. elegans). Q17339. purified GLD-1 + fluorescein TGE RNA, fluorescence polarization. inhibition, % at 5.96 µM. hit rate 0.44% among 320,000. AID 2280;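 active means percent inhibition above a per-plate cutoff, the plate mean of test compounds plus 3 SD, cut at about 30% in these data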;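 further: 0% = DMSO wells with GLD-1 and probe and 100% = wells lacking GLD-1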
# Target sequence (Q17339 whole entry, looked up): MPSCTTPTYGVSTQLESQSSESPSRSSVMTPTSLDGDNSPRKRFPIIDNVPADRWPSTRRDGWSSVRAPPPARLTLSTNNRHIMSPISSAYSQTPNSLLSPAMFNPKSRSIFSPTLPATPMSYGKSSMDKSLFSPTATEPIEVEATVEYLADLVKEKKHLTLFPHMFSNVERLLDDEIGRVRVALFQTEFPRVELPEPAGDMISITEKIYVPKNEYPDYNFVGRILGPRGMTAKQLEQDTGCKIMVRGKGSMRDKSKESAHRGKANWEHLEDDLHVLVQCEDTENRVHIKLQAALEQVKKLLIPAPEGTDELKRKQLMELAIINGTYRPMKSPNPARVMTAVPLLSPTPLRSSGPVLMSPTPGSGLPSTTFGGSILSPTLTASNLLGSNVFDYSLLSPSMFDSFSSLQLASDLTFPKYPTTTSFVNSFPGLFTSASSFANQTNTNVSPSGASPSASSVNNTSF
# IMP-1 inhibitor: inhibitors of Pseudomonas aeruginosa IMP-1 metallo-beta-lactamase; purified IMP-1, nitrocefin hydrolysis, epi-absorbance fluorescence; inhibition, % at 5.6 µM; hit rate 0.45% among 290,000; AID 1556;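 active means inhibition above the mean plus 3 SD of all compounds in the same screening run, cut at about 4.5% in these data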;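 further: 0% = IMP-1 with DMSO and 100% = DMSO wells lacking enzyme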
#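 System – purified recombinant IMP-1 beta-lactamase · Input – IMP-1 dispensed at 0.2 nM · Timing – 15 min preincubation plus 25 min reaction at 25 °C · Signal – Epi-absorbance fluorescence, 480 nm excitation, 530 nm emission · Measure – percent IMP-1 inhibition derived from blank-referenced optical density · Controls – Enzyme-plus-DMSO low control, enzyme-free DMSO high control · Replication – singlicate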
# VIM-2 inhibitor: inhibitors of Pseudomonas aeruginosa VIM-2 metallo-beta-lactamase; purified VIM-2, nitrocefin hydrolysis, epi-absorbance fluorescence; inhibition, % at 5.6 µM; hit rate 0.89% among 290,000; AID 1527;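 active means inhibition above the mean of all tested compounds plus 3 SD, cutoff set per screening run, cut at about 7.5% in these data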;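 further: red hydrolysis product quenches plate fluorescence so inhibitors raise well fluorescence; 0% = enzyme with DMSO and 100% = DMSO without enzyme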
# Numbers without * were called inactive; . = not tested or not shown. Compounds with a hit are over-represented: about 2.2% of the library has one in this group of screens.
SMILES,EBV gp42 inh,MEX-5 binding,Bcl-xL primary,GLD-1 RNA inh,IMP-1 inhibitor,VIM-2 inhibitor
Oc1ccc(/C=N/N2CCCCC2)c(O)c1O,.,-29*,38*,26,-3,-2
Cn1nc([N+](=O)[O-])c(C(C#N)c2ccccn2)c(Cl)c1=O (stereo not drawn),-3,-9,48*,25,-2,-1
COCc1cccc(C2=CC(=O)C[C@H](c3ccc(F)cc3)C2)c1,.,.,1,6,.,.
COc1ccc(S(=O)(=O)N2CCN(c3nc(-c4cccnc4)nc4ccccc34)CC2)cc1,.,.,-6,2,.,.
O=[N+]([O-])c1ccc(-c2cn(-c3ccc(Cl)cc3)c(=S)[nH]2)cc1,54*,2,3,-1,-4,-4
O=C(NNC(=O)c1ccccc1O)c1ccc(S(=O)(=O)Nc2ccccc2)cc1,.,-23,7,9,.,.
COc1ccc(NC(=O)c2cc3c(Cl)nc4ccccc4c3s2)cc1OC,-10,0,0,1,-4,-2
N#Cc1c(SCC(N)=O)nc2c(c1-c1ccc(O)cc1)CCCC2,111*,1,4,1,-4,4
Cc1cc(C)n(-c2ccc(C(=O)OCC(=O)Nc3cc(S(C)(=O)=O)ccc3Cl)cc2)n1,.,.,-5,-1,.,.
CCOC(=O)CC1(NC(=O)C2CCC(=O)N(Cc3ccccc3OC)C2)CCCCC1 (stereo not drawn),.,4,.,.,-4,-4
CCC1CCCCN1CCCNC(=O)c1ccc2nc(N3CCC(C)CC3)sc2c1 (stereo not drawn),.,0,3,0,-4,5
CC1=C(C(=O)O)N2C(=O)C(NC(=O)c3ccn(C)n3)C2SC1 (stereo not drawn),-6,.,6,-2,-1,-1
COc1ccc2c(c1)c1nc3ccccc3nc1n2CCCN1C(=O)c2ccccc2C1=O,14,-42*,6,7,-4,-3
CCOC(=O)Cc1csc(NC(=O)c2sc3nc4ccc(CC)cc4cc3c2N)n1,-3,-4,21,13,-3,-3
Cc1nnc(C)c2c(C)n(-c3ccccc3N)c(C)c12,5,-5,96*,46*,-1,-2
O=C(COC(=O)c1c2c(nc3ccccc13)CCCC2)Nc1ccc2c(c1)OCO2,0,0,6,-2,-3,-3
O=C(NN1C(=O)CSC1=S)C(=O)NN1C(=O)CSC1=S,-7,-6,8,-6,18*,4
C/C(=N\NC(=O)c1ccc(-n2cnnn2)cc1)c1ccc(Cl)cc1,.,.,3,4,.,.
N#Cc1c(SCC(=O)Nc2nc3ccccc3s2)sc2c(O)cc(=O)[nH]c12,.,.,31*,1,.,.
Cc1ccc2oc(=O)c3cc(C(=O)NCCCN4CCCC(C)C4)sc3c2c1 (stereo not drawn),.,-3,-1,-2,-3,11*
CC1(C)CC(=O)/C(=C(\O)Cc2ccccc2)C(=NCCCCCC(=O)O)C1,1,1,3,5,-3,-1
CCc1ccc(CNC(=O)c2cc3c(C)nc4ccccc4c3o2)cc1,1,-4,4,-5,-3,-4
CCOC(=O)C1=C(O)/C(=C/c2cn(CC(=O)NCC3CCCO3)c3ccccc23)SC1=Nc1ccc(C)cc1 (stereo not drawn),.,.,81*,-28,0,-2
COC(=O)[C@]1(C)CCC[C@@]2(C)C3CC[C@@]4(C)C[C@]3(CCC21)CC(=O)N4Cc1ccc(OC)cc1 (stereo partly drawn),.,.,-1,-5,.,.
CCCc1cc(=O)[nH]c(-n2[nH]c3c(c2=O)CCCC3)n1,14,-9,47*,29,0,1
SMILES,EBV gp42 inh,MEX-5 binding,Bcl-xL primary,GLD-1 RNA inh,IMP-1 inhibitor,VIM-2 inhibitor
O=C(N/N=C/c1oc(O)c2ccccc12)c1ccccc1O,-8,-34*,9,5,-4,-4
CN1CCC(=C2c3ccccc3C(O)c3ccccc32)CC1 (stereo not drawn),-18,0,3,-3,-1,0
COc1ccc(CCC(=O)OCC(=O)N2CCN(S(=O)(=O)c3ccc(C)cc3C)CC2)cc1,.,.,5,4,.,.
Cc1ccc2nc(SCC(=O)Nc3cccc(F)c3)nc(=O)n2c1,.,-3,4,1,.,.
C[C@@H]1COC(=O)[C@@H](CC(=O)OC(C)(C)C)C/C=C\C[C@@H](CC(=O)N[C@H](CO)Cc2ccccc2)C(=O)N1,.,.,.,3,.,.
Cc1ccc(S(=O)(=O)Nc2nc3ccccc3nc2Nc2cccc(S(=O)(=O)N3CCCC3)c2)cc1,56*,-3,37*,14,-1,-2
CCN(CC)C(=O)CSc1nc2c(sc(=S)n2-c2ccccc2)c(=O)n1Cc1ccco1,-11,1,50*,-1,-2,0
O=C(c1ccc(F)cc1)[C@@H]1[C@@H](C(=O)c2ccccc2)[C@@]2(C(=O)Nc3ccccc32)[C@H]2c3ccccc3C=CN12,4,2,27,34*,-1,-2
CC1(c2ccccc2)NC(=O)N(CC(=O)Nc2ccccc2N2CCCC2)C1=O (stereo not drawn),.,1,-2,11,.,.
Cc1[nH]c(=O)c(C#N)c2c1COC(C)(C)C2,-21,3,0,3,0,1
CCCCc1nn2c(N)c(/C=C3\C=Nc4ccccc43)c(=O)nc2s1,-30,-7,2,-4,-2,-4
COC(=O)CCCC1=CC2=CC(=O)C(C)(O)C(=O)C2=CO1 (stereo not drawn),.,-39*,23,24,.,.
CC(C)CC(=O)Nc1cccc2c1C(=O)N(c1ccccc1)C2=O,4,-1,11,8,7.5*,-1
CN(C)C(=O)c1cc(C(=O)Cc2ccccc2)c[nH]1,.,3,1,2,-5,-2
CCOC(=O)CCCCC(=O)c1[nH]c(=O)[nH]c1CSc1nnc2c3cc(Br)ccc3n(C)c2n1,-5,-2,17,1,-3,-2
Cc1cccc2c1c1ccc3c(c1n2C)C(=O)C=CC3=O,-2,.,.,.,5.2*,2
Cn1c(NC(=O)/C=C/c2ccco2)cc(=O)n(C)c1=O,-11,4,12,5,-3,-3
C=C(C)c1cccc(C(C)(C)NC(=O)Nc2ccc(OC)nc2)c1,.,-3,82*,83*,0,0
N=c1c(S(=O)(=O)c2ccc(Cl)cc2)cc2c(=O)n3ccccc3nc2n1CCN1CCOCC1,-4,-2,-6,-1,-3,5
O=C(NCC1CC1)c1cccc2c1C(=O)c1ccc(N3CCCC3)cc1S2(=O)=O,.,.,.,44*,.,.
CC(C)(C)OC(=O)NCCCC1=CC2=CC(=O)C(C)(O)C(=O)C2=CO1 (stereo not drawn),.,-20,34*,26,.,.
Cc1ccc(C(=O)OCC(=O)N(C)c2c(N)n(Cc3ccccc3)c(=O)[nH]c2=O)s1,.,-1,2,1,.,.
c1coc(-c2nnc3sc(-c4cccs4)nn23)c1,-7,.,6,-4,0,7.9*
CCOC(=O)c1cc2c(=O)n3cccc(C)c3nc2n(CCOC)c1=NC(=O)c1ccncc1,.,.,.,.,-2,-2
O=C(O)C/C(=C\c1ccc2c(c1)OCO2)c1nc2ccccc2s1,.,-2,8,-4,-2,8.0*
CCNC(=S)N/N=C1\C(=O)c2cccc3cccc1c23,3,1,6,5,-6,-2
